For 15 molecules, Ki, IC50 and inhibition results are on record in ChEMBL document CHEMBL1275337, “Biflavonoids from Torreya nucifera displaying SARS-CoV 3CL(pro) inhibition” (Bioorg Med Chem, 2010).

Assay [1] has as its target T1, Replicase polyprotein 1ab (Severe acute respiratory syndrome-related coronavirus, UniProt P0C6X7). Description: Non-competitive inhibition of SARS coronavirus 3C-like protease by Dixon plot analysis. In a few lines: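 Inhibition mode comes from FRET protease rates at substrate concentrations of 2.5, 5.0 and 10.0 µM across several inhibitor concentrations. Ki is taken from Dixon (1/V versus [I]) and Lineweaver-Burk plots; type is assigned from Vmax versus inhibitor concentration. Triplicate experiments.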

The target of assay [2] is T1, Replicase polyprotein 1ab. Nature of the assay: Inhibition of SARS coronavirus 3C-like protease after 60 mins by FRET assay.
In assay [3] the target is Replicase polyprotein 1ab (Severe acute respiratory syndrome-related coronavirus) (UniProt P0C6X7). Description: Inhibition of SARS coronavirus 3C-like protease at 200 uM after 60 mins by FRET assay.

In the case of `COc1ccc(-c2cc(=O)c3c(O)cc(O)cc3o2)cc1-c1c(O)cc(O)c2c(=O)cc(-c3ccc(O)cc3)oc12` [BILOBETIN], in assay [1], affinity was put at a Ki of 80.4 µM. The half-inhibitory concentration (IC50) in assay [2] turned out to be 72.3 µM.

For the molecule `C=C[C@@]1(C)CC[C@H]2C(=CC[C@@H]3[C@]2(C)CCC[C@@]3(C)C(=O)O)C1` [ISOPIMARIC ACID], the inhibition in assay [3] worked out at 28.9%. Also, in assay [2], the half-inhibitory concentration (IC50) amounted to 283 µM.

Turning to `COc1ccc(-c2cc(=O)c3c(O)cc(O)c(-c4cc(-c5cc(=O)c6c(O)cc(OC)cc6o5)ccc4OC)c3o2)cc1` [SCIADOPITISIN], the affinity in assay [1] corresponds to a Ki of 35.6 µM. Further, inhibition in assay [2] was half-maximal at 38.4 µM (IC50).

Turning to `COC(=O)[C@]1(C)CCC[C@]2(C)c3ccc(C(C)C)cc3CC[C@@H]12` [METHYL DEHYDROABIETATE], in assay [3], the inhibition worked out at 46.7%. The molecule also came in with an IC50 in assay [2] of 207 µM.

With `C=C1CC[C@H]2[C@](C)(CO)CCC[C@]2(C)[C@H]1CC/C(C)=C\CO` [KAYADIOL], the inhibition in assay [3] amounted to 75.2%. This molecule showed an IC50 in assay [2] of 138 µM.

The molecule `O=c1cc(-c2ccc(O)c(O)c2)oc2cc(O)cc(O)c12` [LUTEOLIN] showed an IC50 in assay [2] of 20 µM.

Turning to `O=c1cc(-c2ccc(O)c(-c3c(O)cc(O)c4c(=O)cc(-c5ccc(O)cc5)oc34)c2)oc2cc(O)cc(O)c12` [AMENTOFLAVONE], in assay [1], the Ki worked out at 13.8 µM.

`CC(C)c1cc2c(cc1O)[C@@]1(C)CCCC(C)(C)[C@@H]1CC2` [FERRUGINOL] yielded an inhibition in assay [3] of 92.7%. The same molecule yielded an IC50 in assay [2] of 49.6 µM.

The molecule `CC(C)c1cc2c(cc1O)[C@@]1(C)CC[C@H](O)C(C)(C)[C@@H]1CC2` [HINOKIOL] had an inhibition in assay [3] of 39.1%. The same molecule registered a half-maximal inhibitory concentration (IC50) in assay [2] of 233 µM.

In assay [1], `COc1cc(O)c2c(=O)cc(-c3ccc(OC)c(-c4c(O)cc(O)c5c(=O)cc(-c6ccc(O)cc6)oc45)c3)oc2c1` [GINKGETIN] yielded a Ki of 30.2 µM. The molecule further showed an IC50 in assay [2] of 32 µM.

In turn, `O=c1cc(-c2ccc(O)cc2)oc2cc(O)cc(O)c12` [APIGENIN] showed an inhibition in assay [3] of 40%. Moreover, the IC50 in assay [2] came to 281 µM.

Regarding `CC(C)c1cc2c(cc1O)[C@@]1(C)CCC[C@@](C)(CO)[C@@H]1CC2` [18-HYDROXYFERRUGINOL], the inhibition in assay [3] is 45.8%. Also, the IC50 in assay [2] came out at 221 µM.

As to `CC(C)c1cc2c(cc1O)[C@@]1(C)CCC[C@@](C)(C=O)[C@@H]1CC2` [18-OXOFERRUGINOL], the inhibition in assay [3] came to 70.5%. The molecule further showed an IC50 in assay [2] of 163 µM.

In assay [3], `CC(C)C1=CC2=CC[C@@H]3[C@](C)(CCC[C@@]3(C)C(=O)O)[C@H]2CC1` [ABIETIC ACID] registered an inhibition of 58%. In assay [2], 189 µM corresponded to half-maximal inhibition (IC50).

For `CC(=O)Oc1cc2c(cc1C(C)C)CC[C@H]1[C@](C)(CO)CCC[C@]21C`, the inhibition in assay [3] was 78.6%. This molecule also displayed an IC50 in assay [2] of 129 µM.

As a reminder, the Ki is the dissociation constant of the complex between target and ligand, obtained from inhibition or displacement. A low value points to tighter binding. The term IC50 denotes the midpoint of a concentration-inhibition curve. One may read the inhibition as the change of the read-out against control, counted positive when it falls.
